# Screening results (PubChem BioAssay)
# An excerpt weighted towards active compounds, which were near 1.6% of everything screened.
# PKA-R2B activ – activates the human PKA-R2B holoenzyme complex; PKA-R2B holoenzyme dissociation, Cy5-IP20 fluorescence polarization; R2B truncated from residue 108, S112A mutant; 0% DMSO only, 100% 113 µM cGMP; activation, % at 11.4 µM; 340,000 compounds, 0.079% hits; AID 504700;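 active = activation above a cutoff set at the mean over all compounds plus 3 SD, cut at about 18% in these data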;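 also: higher means more holoenzyme dissociation and a rise in polarization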
# Target sequence (P31323 whole entry, looked up, other chains not shown, the tested form may be a part): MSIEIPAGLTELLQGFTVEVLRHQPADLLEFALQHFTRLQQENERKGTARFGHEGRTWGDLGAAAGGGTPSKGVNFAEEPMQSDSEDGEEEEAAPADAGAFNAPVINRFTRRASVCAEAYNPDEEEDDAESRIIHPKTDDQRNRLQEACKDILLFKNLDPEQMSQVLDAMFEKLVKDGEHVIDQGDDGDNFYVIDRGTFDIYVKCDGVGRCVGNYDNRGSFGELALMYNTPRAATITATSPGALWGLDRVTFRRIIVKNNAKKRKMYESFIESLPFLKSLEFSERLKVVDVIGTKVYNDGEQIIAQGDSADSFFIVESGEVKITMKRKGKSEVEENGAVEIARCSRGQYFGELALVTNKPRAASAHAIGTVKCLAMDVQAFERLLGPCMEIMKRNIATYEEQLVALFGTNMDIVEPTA
# Rpn11 block – Rpn11 (human) deubiquitinase inhibition | 360,000 compounds, 0.59% hits | AID 588493 | calls only at 20 µM | O00487 | human 26S proteasome, Ub4-pepOG fluorescence polarization; 20S core pre-blocked with epoxomicin;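 active = inhibition at 20 µM, scaled to each plate's controls, above about 33%, limit read from the data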
# PKA-R1A act – PKA-R1A complex activation; 340,000 compounds, 0.083% hits; activation, % at 11.4 µM; P00514+P68181; PKA-R1A dissociation, Cy5-IP20 fluorescence polarization; scaled: DMSO 0%, 113 µM cGMP 100%;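 active = percent activation above the mean of all tested compounds plus 3 SD, cut at about 19% in these data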;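 also: higher means more PKAc released from R1A so a rise in polarization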
# TPT1 inh – blocks Candida albicans tRNA 2'-phosphotransferase; recombinant caTPT1, FP RNA substrate dephosphorylation; inhibition, % at 5 µM; 300,000 compounds, 0.81% hits; AID 1962;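 active = inhibition above the mean of all tested compounds plus 3 SD, set per screening campaign, cut at about 24% in these data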;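 also: plate controls were DMSO alone for no effect and ferristatin control at 100 nM for full effect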
# HNF4A DNA FP – change in binding of human HNF4 alpha to DNA; activity change, % at 10 µM; 360,000 compounds, 0.3% hits; HNF4a-FITC DNA binding, fluorescence polarization, 1 h; in the data active = activity change above about 30%, passing the limit was not always enough
# CSN inh – inhibitors of human CSN-mediated cullin deneddylation. inhibition, % at 12.5 µM. 360,000 compounds, 0.38% hits. Purified CSN, SCF-Nedd8-OG deneddylation, fluorescence polarization. AID 651999;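 active = pattern-corrected inhibition above about 35%, with an unprinted fluorescence ratio check between 0.5 and 1.5, limit read from the data, passing the limit was not always enough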;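 also: 0% = enzyme with substrate and 100% = substrate without enzyme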
# Target sequence (Q92905 whole entry, looked up, one chain of several): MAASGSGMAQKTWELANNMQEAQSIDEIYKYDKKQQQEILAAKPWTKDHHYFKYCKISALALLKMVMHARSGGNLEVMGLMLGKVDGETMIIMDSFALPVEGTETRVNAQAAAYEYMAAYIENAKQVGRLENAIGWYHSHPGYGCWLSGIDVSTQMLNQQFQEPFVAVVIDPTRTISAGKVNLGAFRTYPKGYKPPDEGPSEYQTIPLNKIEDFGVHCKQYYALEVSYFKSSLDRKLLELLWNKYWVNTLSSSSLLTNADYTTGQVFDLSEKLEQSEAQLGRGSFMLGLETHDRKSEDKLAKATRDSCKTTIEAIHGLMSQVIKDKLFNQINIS
#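 Assay system: purified human Csn5 enzyme expressed in HEK293T cells; measure: % inhibition; also added: SCFSkp2-Nedd8OG substrate at 10 nM final; technique: fluorescence polarization; times: reaction 90 min, room temperature; medium: Tris buffer pH 7.5, NaCl, DTT, Tween-20, trehalose, ovalbumin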
# CSN deneddyl val – validation of inhibitors of human CSN-mediated cullin deneddylation; shares compounds with CSN inh; Csn5 deneddylation of SCF-Nedd8OG, fluorescence polarization, 90 min; inhibition, % at 16.6 µM; 540 compounds, 62% hits; AID 720654; in the data active = inhibition above about 50%;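 also: 0% = DMSO with enzyme and 100% = no enzyme wells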
# MMP2 cntr CSN – counter-screen for CSN deneddylation inhibitors: human MMP-2 inhibition | shares compounds with CSN inh | recombinant MMP-2, FRET substrate fluorescence, 60 min | inhibition, % at 16.6 µM | 540 compounds, 33% hits | AID 720655;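 active = corrected plate-normalized z-score of 5 or more, or -5 or less, or inhibition of 15% or more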;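 also: plate controls were DMSO wells with enzyme for no effect and buffer wells lacking MMP-2 for full effect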
# Thrombin counter – counter-screen for CSN deneddylation inhibitors: bovine thrombin inhibition; AID 720656; shares compounds with CSN inh; bovine thrombin cleavage of Ub4-pepOG, fluorescence polarization; 540 compounds, 49% hits; inhibition, % at 16.6 µM;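 active = inhibition at or above a set limit, with a fluorescence interference ratio between 0.5 and a set maximum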
# HNF4a DNA conf – change in binding of human HNF4 alpha to DNA, retest; HNF4A-FITC DNA binding, fluorescence polarization, 1 h; 210 compounds, 99% hits; shares compounds with HNF4A DNA FP; activity change, % at 12.5 µM; AID 1224897; call rule not given here
# Starred values were filed as active, the others as inactive; i = inactive; · = no result shown; + = active, no number.
SMILES,PKA-R2B activ,Rpn11 block,PKA-R1A act,TPT1 inh,HNF4A DNA FP,CSN inh,HNF4a DNA conf,others
N#Cc1ccccc1S(=O)(=O)N1CCN(c2cnccn2)CC1,-7.4,i,-7.2,-2.1,-2.1,-18.8,·,
CCN(C(=O)COC(=O)c1ccccc1OCc1ccc(Cl)cc1)C1CCS(=O)(=O)C1 (stereo unspecified),-7.8,i,-3.0,·,-1.9,-3.6,·,
CCS(=O)(=O)N1N=C(c2ccccc2)CC1c1ccc2nccnc2c1 (stereo unspecified),11.9,i,8.2,-0.1,53.4*,19.3,75.3*,
O=C(CCN1C(=O)/C(=C\c2ccccc2)SC1=S)N1CCCCC1,6.1,i,10.3,2.2,-0.3,1.2,·,
NS(=O)(=O)c1ccc(-c2ccc(/C=C3\C(=O)Nc4ccccc43)o2)cc1,·,·,·,3.7,·,·,·,
CC(=O)Oc1ccc(C(=O)Nc2cccc(C(=O)NC(C)(C)C)c2)cc1,-0.4,i,-6.5,1.0,1.0,-11.1,·,
O=C1N/C(=N\S(=O)(=O)Cc2ccccc2)S/C1=C/c1cccc([N+](=O)[O-])c1,4.2,i,-5.3,-1.0,1.8,4.2,·,
COc1ccc(COC(=O)N/N=C/c2cccs2)cc1,-2.7,i,-11.3,0.3,4.4,0.0,·,
Cc1cc(N2CCN(C)CC2)ccc1NC(=O)c1cccc(S(=O)(=O)N2CCc3ccccc3C2)c1,5.7,i,-2.1,1.1,6.0,107.7*,·,CSN deneddyl val=53.3*;MMP2 cntr CSN=7.6;Thrombin counter=-10.0
Cc1cc(C(=O)O)ccc1-c1ccc(/C=C2\NC(=O)N(Cc3ccc(F)cc3)C2=O)o1,-6.5,i,-3.6,1.1,-17.1,35.6*,·,MMP2 cntr CSN=17.3*;Thrombin counter=15.8*
O=C(N/N=C/c1cccnc1)c1cccc(NC(=O)c2ccc(Cl)cc2)c1,14.6,+,4.0,2.9,89.6*,109.6*,172.7*,
Cc1c(CCC(=O)O)c(=O)oc2c(C)c3occ(-c4ccc(Br)cc4)c3cc12,0.5,i,-8.1,·,-1.9,38.7*,·,CSN deneddyl val=25.8;MMP2 cntr CSN=29.6*;Thrombin counter=-5.4
O=C(COC(=O)CCCN=C1NS(=O)(=O)c2ccccc21)NC(=O)NC1CCCC1,-1.5,i,-5.5,0.5,0.3,3.3,·,
CCC(c1nnc(SCc2nc3ccccc3s2)n1Cc1ccccc1)N(C)C (stereo unspecified),-8.4,i,-0.2,8.1,2.4,-3.8,·,
Cc1ccc(NC(=O)CN2C(=O)S/C(=C/c3ccc(-c4cc(C(=O)O)ccc4C)o3)C2=O)cc1C,-1.1,i,10.4,7.4,-12.7,64.0*,·,CSN deneddyl val=75.9*;MMP2 cntr CSN=18.3*;Thrombin counter=2.5
O=C1CC(=O)N(C2CCCCC2)C(=O)N1c1ccccc1S(=O)(=O)Oc1ccccc1,·,·,·,·,64.9*,24.1,40.7*,
CCCOc1ccc(C2=NNC(=O)CC2)cc1,-18.8,i,0.8,1.2,4.2,-0.9,·,
O=C(N/N=C\C=C\c1ccc(Br)cc1)c1ccc2c(c1)OCO2,0.6,+,8.2,-0.3,49.7*,49.3*,61.9*,
CC(C)C[C@H](NC(=O)c1[nH]cnc1C(=O)N[C@@H](C)C(=O)OC(C)(C)C)C(=O)OC(C)(C)C,-10.2,i,-0.2,-6.3,3.9,0.3,·,
O=C(Nc1cccc(-c2cnc3ccccc3n2)c1)c1cccc(NC(=O)c2ccco2)c1,0.7,+,2.7,1.6,6.4,41.3*,·,MMP2 cntr CSN=0.8;Thrombin counter=16.9*
CCSc1ncc(Cl)c(C(=O)Nc2sc3c(c2C(=O)NCc2cccnc2)CCCC3)n1,1.6,·,-9.8,-1.5,51.4*,6.1,48.8*,
COc1ccc(CCNC(=O)C2(C)CCC(=O)N2Cc2ccc(F)cc2Cl)cc1OC (stereo unspecified),-2.6,i,3.7,-1.6,-1.0,-0.2,·,
Cc1ccc(/C=C2/Sc3ccc(C(=O)NCc4ccccn4)cc3NC2=O)cc1,7.5,·,5.2,20.7,72.0*,61.1*,57.6*,
COc1ccc(OC)c(N2C(=O)[C@@H]3C(c4ccccc4Cl)=NO[C@@H]3C2=O)c1,2.3,i,-0.9,6.7,-35.9,39.6*,·,CSN deneddyl val=69.3*;MMP2 cntr CSN=12.0;Thrombin counter=6.8
COc1ccc(N(CC(=O)N/N=C/c2ccc(-c3ccc([N+](=O)[O-])cc3)o2)S(=O)(=O)c2ccc(C)cc2)cc1,-12.8,·,-15.6,4.8,34.9,28.2,·,
SMILES,PKA-R2B activ,Rpn11 block,PKA-R1A act,TPT1 inh,HNF4A DNA FP,CSN inh,HNF4a DNA conf,others
CN(C)c1ccc(/C=N/NC(=O)c2cc(-c3ccc4c(c3)OCO4)n[nH]2)cc1,10.1,·,-0.8,-2.5,47.4*,41.7*,59.4*,
CCN(C(=O)COC(=O)/C(C#N)=C/c1ccc(N(C)C)cc1)C1CCS(=O)(=O)C1 (stereo unspecified),8.5,i,6.4,·,46.3*,9.8,71.3*,
Nc1cc2c(cc1Cl)-c1ccc([N+](=O)[O-])cc1C2=NO,-5.8,i,7.9,·,50.7*,18.9,51.8*,
O=c1c2c3c(sc2[nH]c(=S)n1Cc1ccco1)CCC3,-0.4,i,-4.9,3.0,-12.0,44.5*,·,CSN deneddyl val=91.9*;MMP2 cntr CSN=34.0*;Thrombin counter=-2.3
Cc1c2cnn(CC(=O)NC3CCCC3)c(=O)c2c(C)n1Cc1ccccc1,-6.9,i,-3.0,-1.9,-2.0,-5.1,·,
C=CCNC(=S)N1CCN(c2cc3c(cc2F)c(=O)c(C(=O)O)cn3CC)CC1,-3.8,i,3.1,-0.1,1.3,2.6,·,
CN(/C=C/C(=C\C=[N+](C)c1ccccc1)OCCCS(=O)(=O)[O-])c1ccccc1,-2.7,·,-0.5,0.9,87.3*,30.8,106.5*,
COc1cc(C(=O)NCC(=O)NCCN2C(=O)S/C(=C\c3ccccc3Cl)C2=O)cc(OC)c1OC,-14.3,i,7.6,-3.6,-3.1,2.1,·,
N#Cc1c(NC(=O)CSc2ncnc3sccc23)oc(-c2ccco2)c1-c1ccco1,-8.4,i,11.6,23.3,3.2,51.3*,·,CSN deneddyl val=63.7*;MMP2 cntr CSN=9.0;Thrombin counter=6.9
CN(C)c1ccc(C=C2C=C(c3ccccc3)OC2=O)cc1,-4.6,i,-9.3,·,55.3*,18.6,48.8*,
COCCNC(=O)c1cc(-c2ccccc2)sc1N,·,·,·,·,54.7*,28.7,85.2*,
C=CCn1c(O)c(N=Nc2ccccc2O)c2ccccc21,-1.6,·,-16.7,·,84.1*,47.2*,·,CSN deneddyl val=+;MMP2 cntr CSN=-5.7;Thrombin counter=32.5*
